What is called pIC50 is the negative decadic logarithm of the IC50, by convention in mol/L. Low readings indicate a large IC50, high ones a small IC50.

These results are taken from ChEMBL document CHEMBL4190344, “Synthesis of substituted phenanthrene-9-benzimidazole conjugates: Cytotoxicity evaluation and apoptosis inducing studies” (Eur J Med Chem, 2017).

pIC50: −log10 of the molar value. Active and inactive are the calls of the source. The rule behind the calls is not given here.

Experiment [1] relates to PC-3. The experiment is described as follows: Induction of morphological changes in human PC3 cells assessed as increase in cell detachment at 2.5 to 10 uM incubated for 48 hrs by phase contrast microscopy. In kind it is functional, cell-based. An outline of the steps: (§1)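 PC-3 cells at 1 × 10^5 cells/mL adhered overnight, then received compound at 2.5, 5.0 or 10.0 µM. After 48 h, morphology (viable cell number, nuclear shrinkage, detachment) was imaged by phase contrast microscopy.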

The subject of experiment [2] is PC-3. The experiment can be described thus: Cell cycle arrest in human PC3 cells assessed as accumulation at subG1 phase at 5 uM incubated for 24 hrs by propidium iodide staining based flow cytometry (reference value: 1.71%). In kind it is functional.
Experiment [3] concerns PC-3. The experiment is described as follows: Induction of morphological changes in human PC3 cells assessed as increase in nuclear shrinkage at 2.5 to 10 uM incubated for 48 hrs by phase contrast microscopy. In kind it is functional, cell-based. In short, it runs like this:
as §1

The subject of experiment [4] is PC-3. The experiment is described as follows: Induction of apoptosis in human PC3 cells assessed as late apoptotic cells level at 5 uM incubated for 24 hrs by annexin V-FITC/propidium iodide dual staining based flow cytometry (reference value: 10.92%). In kind it is functional. An outline of the steps:
(§2)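 PC-3 cells were grown 24 h, then treated 24 h at 2.5, 5.0 or 10 µM. Cells were trypsinised, washed twice in ice-cold PBS and stained in binding buffer with Annexin V-FITC followed by propidium iodide at room temperature in the dark. 10,000 cells per sample were run on a flow cytometer, with quadrants scored as live, early apoptotic, late apoptotic or necrotic.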

For experiment [5], the system named is PC-3. The experiment can be described thus: Cytotoxicity in human PC3 cells assessed as reduction in cell viability at 2.5 to 10 uM incubated for 48 hrs by phase contrast microscopy. In kind it is functional, cell-based. An outline of the steps:
as §1

For experiment [6], the system named is PC-3. The experiment is described as follows: Induction of apoptosis in human PC3 cells incubated for 24 hrs by annexin V-FITC/propidium iodide dual staining based flow cytometry. The class given is functional, cell-based. In short, it runs like this:
as §2

Experiment [7] relates to PC-3. The experiment can be described thus: Induction of apoptosis in human PC3 cells assessed as necrotic cells level at 5 uM incubated for 24 hrs by annexin V-FITC/propidium iodide dual staining based flow cytometry (reference value: 0.59%). In kind it is functional. In short, it runs like this: as §2
In general terms: Flow cytometry measures light scatter and fluorescence of single cells or particles in a stream.

Experiment [8] has as its system PC-3. The experiment can be described thus: Cell cycle arrest in human PC3 cells assessed as accumulation at S phase at 2.5 uM incubated for 24 hrs by propidium iodide staining based flow cytometry (reference value: 13.92%). In kind it is functional.
Experiment [9] deals with PC-3. The experiment is described as follows: Induction of apoptosis in human PC3 cells assessed as early apoptotic cells level at 2.5 uM incubated for 24 hrs by annexin V-FITC/propidium iodide dual staining based flow cytometry (reference value: 11.76%). The class given is functional. In short, it runs like this: as §2
The subject of experiment [10] is PC-3. The experiment can be described thus: Induction of apoptosis in human PC3 cells assessed as viable cells level at 2.5 uM incubated for 24 hrs by annexin V-FITC/propidium iodide dual staining based flow cytometry (reference value: 76.73%). The class given is functional. An outline of the steps: as §2
For experiment [11], the system named is PC-3. The experiment is described as follows: Cell cycle arrest in human PC3 cells assessed as accumulation at S phase at 2.10 uM incubated for 24 hrs by propidium iodide staining based flow cytometry (reference value: 13.92%). The class given is functional.
Experiment [12] relates to PC-3. The experiment can be described thus: Cell cycle arrest in human PC3 cells assessed as accumulation at G0/G1 phase at 5 uM incubated for 24 hrs by propidium iodide staining based flow cytometry (reference value: 56.67%). In kind it is functional.
Experiment [13] has as its system PC-3. The experiment is described as follows: Induction of apoptosis in human PC3 cells assessed as induction of horse-shoe shaped nuclei formation at 2.5 to 10 uM incubated for 48 hrs by DAPI staining based fluorescence microscopy. The class given is functional, cell-based. An outline of the steps:
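Compound-treated PC-3 cells were PBS-washed, permeabilised with 0.1% Tween 20 for 10 min and stained with 1 µM DAPI. Nuclear morphology was viewed by fluorescence microscopy at ex 359/em 461 nm, 200×.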

Experiment [14] has as its system PC-3. The experiment can be described thus: Induction of mitochondrial membrane potential loss in human PC3 cells assessed as JC1 monomer level at 2.5 uM incubated for 24 hrs by JC1 staining based flow cytometry (reference value: 22.8%). The class given is functional.
Experiment [15] deals with PC-3. The experiment is described as follows: Cell cycle arrest in human PC3 cells assessed as accumulation at subG1 phase at 2.5 uM incubated for 24 hrs by propidium iodide staining based flow cytometry (reference value: 1.71%). In kind it is functional.
Experiment [16] has as its system HCT-15. The experiment is described as follows: Cytotoxicity in human HCT15 cells incubated for 48 hrs by MTT assay. The class given is functional, cell-based. The note with it: HCT-15, 48 h. In short, it runs like this: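 Cells (1 × 10^4/well) were seeded in medium with 10% FBS and left 24 h at 37 °C. Compound diluted in medium was then added, alongside a vehicle control, for 48 h. MTT (5 mg/mL stock) was added for 4 h, formazan dissolved in DMSO and absorbance read at 570 nm. IC50 taken as the concentration giving 50% inhibition.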

In experiment [17] the test system is PC-3. The experiment can be described thus: Induction of apoptosis in human PC3 cells assessed as necrotic cells level at 10 uM incubated for 24 hrs by annexin V-FITC/propidium iodide dual staining based flow cytometry (reference value: 0.59%). In kind it is functional. An outline of the steps:
as §2

Experiment [18] has as its system PC-3. The experiment can be described thus: Induction of apoptosis in human PC3 cells assessed as early apoptotic cells level at 5 uM incubated for 24 hrs by annexin V-FITC/propidium iodide dual staining based flow cytometry (reference value: 11.76%). In kind it is functional. An outline of the steps:
as §2

Experiment [19] deals with PC-3. The experiment can be described thus: Cell cycle arrest in human PC3 cells assessed as accumulation at subG1 phase at 2.10 uM incubated for 24 hrs by propidium iodide staining based flow cytometry (reference value: 1.71%). The class given is functional.
Experiment [20] concerns PC-3. The experiment can be described thus: Induction of cell death in human PC3 cells assessed as induction of membrane blebbing at 10 uM incubated for 48 hrs by acridine orange and ethidium bromide staining based fluorescence microscopy. In kind it is functional. In short, it runs like this:
(§3)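 PC-3 cells (1 × 10^6 cells/mL) were treated with compound and kept 48 h at 37 °C, 5% CO2. Acridine orange and ethidium bromide (10 µg/mL) were added in equal volumes. After 10 min, cells were imaged by fluorescence microscopy (ex 488/em 550 nm, 200×).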

Experiment [21] deals with PC-3. The experiment is described as follows: Cell cycle arrest in human PC3 cells assessed as accumulation at G2/M phase at 10 uM incubated for 24 hrs by propidium iodide staining based flow cytometry (reference value: […]).
Experiment [22] deals with PC-3. The experiment can be described thus: Induction of cell death in human PC3 cells assessed as induction of apoptotic body formation at 10 uM incubated for 48 hrs by acridine orange and ethidium bromide staining based fluorescence microscopy. The class given is functional. An outline of the steps:
as §3

Experiment [23] deals with PC-3. The experiment is described as follows: Induction of reactive oxygen species in human PC3 cells at 2.5 to 10 uM incubated for 6 hrs by DCFDA dye based spectrofluorometry. The class given is functional, cell-based. An outline of the steps: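 PC-3 cells (1 × 10^6 cells/mL) adhered overnight, then were treated at 2.5, 5.0 or 10.0 µM. Medium was replaced with DCFDA 10 µM for 30 min in the dark, and fluorescence read by spectrofluorometer at ex 488/em 525 nm. N-acetyl cysteine pretreatment before compound and H2O2 were used as comparisons.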

`COc1ccc2cc(-c3nc4ccc(F)cc4[nH]3)c3cc(OC)c(OC)cc3c2c1`: the result in experiment [1], in experiment [3], in experiment [5], in [13], in [20] and in experiment [22] was Active. For the same compound, the Activity is 5.01% in experiment [2]; 34.03% in experiment [4]; “Dose-dependent effect” in experiment [6]; 0.44% in experiment [7]; 11.3% in experiment [8]; 36.2% in experiment [9]. The Activity in [10] is 38.69%; in [11], 11.76%; in experiment [12], 49.29%; in experiment [14] it was 33.35%; in [15] it was 3.08%; in experiment [17] it was 0.36%. Moreover, the Activity is 33.41% in experiment [18], 5.01% in experiment [19], 44.16% in [21] and “Dose-dependent effect” in experiment [23]. The pIC50 in [16] was below 4.70.
